This passage reports Activity results from ChEMBL document CHEMBL4414550, “Binding of Monovalent and Bivalent Ligands by Transthyretin Causes Different Short- and Long-Distance Conformational Changes” (J Med Chem, 2019).

Activity calls are given as the source filed them. No cut-off for these calls is given here.

Experiment [1] addresses Transthyretin (Homo sapiens) (UniProt P02766). The experiment is described as follows: Binding affinity to His6-tagged wild-type TTR (unknown origin) expressed in Escherichia coli BL21 star (DE3) assessed as assignment of protein resonance by TROSY [1H-13C-15N] HNCA spectroscopy. The essentials: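 3D HNCA spectra of TTR acquired in the presence of ligand to confirm the backbone resonance assignment. The assignment was made de novo from TROSY multidimensional experiments at 310 K, pH 7.0 and 7.4.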

For experiment [2] the target is unchanged. The experiment is described as follows: Binding affinity to His6-tagged wild-type TTR (unknown origin) expressed in Escherichia coli BL21 star (DE3) at 0.5:1 ratio of test compound to protein by 2D TROSY [1H-15N] spectroscopy. The essentials:
(§1)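 50 μM TTR in 600 μL titrated with ligand from 10 mM stocks in DMSO-d6 (up to 6 μL; at most 1% v/v DMSO-d6). 2D [1H,15N] TROSY spectra recorded at ligand/protein ratios 0, 0.5, 1.0, 1.5 and 2.0 for the monovalent ligand and 0, 0.5 and 1.0 for the bivalent ligand. Per-residue amide shifts were expressed as a combined chemical shift change in ppm.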

For experiment [3] the target is unchanged. The experiment is described as follows: Binding affinity to wild-type TTR (unknown origin) assessed as increase in bound resonance at L55 residue at 0.5:1 to 1:1 ratio of compound to protein by 2D TROSY [1H-15N] spectroscopy. The essentials:
as §1

The target is the same in experiment [4]. As to the kind of experiment: Binding affinity to wild-type TTR (unknown origin) assessed as induction of chemical shift at H90 residue at 1:1 ratio of compound to protein by 2D TROSY [1H-15N] spectroscopy. The essentials:
as §1

For experiment [5] the target is unchanged. As to the kind of experiment: Binding affinity to wild-type TTR (unknown origin) assessed as induction of chemical shift perturbation at A120 residue at 1:1 ratio of compound to protein by 2D TROSY [1H-15N] spectroscopy. The essentials:
as §1

The target is the same in experiment [6]. The experiment is described as follows: Binding affinity to His6-tagged wild-type TTR (unknown origin) expressed in Escherichia coli BL21 star (DE3) at 1:1 ratio of test compound to protein by 2D TROSY [1H-15N] spectroscopy. The essentials:
as §1

For experiment [7] the target is unchanged. As to the kind of experiment: Binding affinity to wild-type TTR (unknown origin) assessed as induction of chemical shift at E72 residue at 0.6:1 to 1:1 ratio of compound to protein by 2D TROSY [1H-15N] spectroscopy. The essentials: as §1
Experiment [8] shares this target. As to the kind of experiment: Binding affinity to wild-type TTR (unknown origin) assessed as induction of chemical shift at L17 residue at 0.6:1 to 1:1 ratio of compound to protein by 2D TROSY [1H-15N] spectroscopy. The essentials:
as §1

Experiment [9] has the same target. The experiment is described as follows: Binding affinity to wild-type TTR (unknown origin) assessed as induction of chemical shift at A19 residue at 0.6:1 to 1:1 ratio of compound to protein by 2D TROSY [1H-15N] spectroscopy. The essentials: as §1
For experiment [10] the target is unchanged. As to the kind of experiment: Binding affinity to wild-type TTR (unknown origin) assessed as induction of chemical shift at R21 residue at 0.6:1 to 1:1 ratio of compound to protein by 2D TROSY [1H-15N] spectroscopy. The essentials: as §1
Experiment [11] shares this target. The experiment is described as follows: Binding affinity to wild-type TTR (unknown origin) assessed as induction of chemical shift at G22 residue at 0.6:1 to 1:1 ratio of compound to protein by 2D TROSY [1H-15N] spectroscopy. The essentials:
as §1

Experiment [12] has the same target. As to the kind of experiment: Binding affinity to wild-type TTR (unknown origin) assessed as induction of chemical shift at L58 residue at 0.6:1 to 1:1 ratio of compound to protein by 2D TROSY [1H-15N] spectroscopy. The essentials:
as §1

For experiment [13] the target is unchanged. As to the kind of experiment: Binding affinity to wild-type TTR (unknown origin) assessed as induction of chemical shift at H88 residue at 0.6:1 to 1:1 ratio of compound to protein by 2D TROSY [1H-15N] spectroscopy. The essentials:
as §1

For experiment [14] the target is unchanged. As to the kind of experiment: Binding affinity to wild-type TTR (unknown origin) assessed as induction of chemical shift at E92 residue at 0.6:1 to 1:1 ratio of compound to protein by 2D TROSY [1H-15N] spectroscopy. The essentials: as §1
The target is the same in experiment [15]. As to the kind of experiment: Binding affinity to wild-type TTR (unknown origin) assessed as induction of chemical shift at T96 residue at 0.6:1 to 2:1 ratio of compound to protein by 2D TROSY [1H-15N] spectroscopy. As to conditions: in the assay text read “0.6:1 to 1:1 ratio” for “0.6:1 to 2:1 ratio”. The essentials: as §1
Experiment [16] shares this target. The experiment is described as follows: Binding affinity to wild-type TTR (unknown origin) assessed as induction of chemical shift at A108 residue at 0.6:1 to 1:1 ratio of compound to protein by 2D TROSY [1H-15N] spectroscopy. The essentials: as §1
Experiment [17] has the same target. As to the kind of experiment: Binding affinity to wild-type TTR (unknown origin) assessed as induction of chemical shift at A109 residue at 0.6:1 to 1:1 ratio of compound to protein by 2D TROSY [1H-15N] spectroscopy. The essentials:
as §1

The target is the same in experiment [18]. As to the kind of experiment: Binding affinity to wild-type TTR (unknown origin) assessed as induction of chemical shift at L110 residue at 0.6:1 to 1:1 ratio of compound to protein by 2D TROSY [1H-15N] spectroscopy. The essentials: as §1
For experiment [19] the target is unchanged. As to the kind of experiment: Binding affinity to wild-type TTR (unknown origin) assessed as induction of chemical shift at Y114 residue at 0.6:1 to 1:1 ratio of compound to protein by 2D TROSY [1H-15N] spectroscopy. The essentials: as §1
The target is the same in experiment [20]. As to the kind of experiment: Binding affinity to wild-type TTR (unknown origin) assessed as induction of chemical shift at S117 residue at 0.6:1 to 1:1 ratio of compound to protein by 2D TROSY [1H-15N] spectroscopy. The essentials: as §1
Experiment [21] has the same target. The experiment is described as follows: Binding affinity to wild-type TTR (unknown origin) assessed as induction of chemical shift at T118 residue at 0.6:1 to 1:1 ratio of compound to protein by 2D TROSY [1H-15N] spectroscopy. The essentials: as §1
Experiment [22] shares this target. As to the kind of experiment: Binding affinity to wild-type TTR (unknown origin) assessed as chemical shift perturbation at protein dimer-dimer interface at 1:1 ratio of compound to protein by 2D TROSY [1H-15N] spectroscopy. The essentials:
as §1

The target is the same in experiment [23]. As to the kind of experiment: Binding affinity to wild-type TTR (unknown origin) assessed as chemical shift perturbation at DE loops at 1:1 ratio of compound to protein by 2D TROSY [1H-15N] spectroscopy. The essentials:
as §1

Experiment [24] shares this target. As to the kind of experiment: Binding affinity to wild-type TTR (unknown origin) assessed as chemical shift perturbation at H1 helix at 1:1 ratio of compound to protein by 2D TROSY [1H-15N] spectroscopy. The essentials:
as §1

The target is the same in experiment [25]. As to the kind of experiment: Binding affinity to wild-type TTR (unknown origin) assessed as chemical shift perturbation at EH1 loops at 1:1 ratio of compound to protein by 2D TROSY [1H-15N] spectroscopy. The essentials: as §1
For experiment [26] the target is unchanged. As to the kind of experiment: Binding affinity to wild-type TTR (unknown origin) assessed as chemical shift perturbation at CD loops at 1:1 ratio of compound to protein by 2D TROSY [1H-15N] spectroscopy. The essentials:
as §1

The target is the same in experiment [27]. As to the kind of experiment: Binding affinity to wild-type TTR (unknown origin) assessed as induction of chemical shift perturbation at V93 residue at 1:1 ratio of compound to protein by 2D TROSY [1H-15N] spectroscopy. The essentials: as §1
Experiment [28] has the same target. The experiment is described as follows: Binding affinity to wild-type TTR (unknown origin) assessed as chemical shift perturbation at K9 residue at 1:1 ratio of compound to protein by 2D TROSY [1H-15N] spectroscopy. The essentials:
as §1

Experiment [29] has the same target. As to the kind of experiment: Binding affinity to wild-type TTR (unknown origin) assessed as formation of hydrogen bond between A25 and T49 at 1:1 ratio of compound to protein by 2D TROSY [1H-15N] spectroscopy.

`O=C(O)c1ccc2nc(-c3cc(Cl)cc(Cl)c3)oc2c1`: the outcome in experiment [1], in experiment [2], in experiment [3], in [4] and in experiment [5] was Active.

In the case of `O=C(O)c1ccccc1Nc1cc(Cl)c(OCCCCCCCOc2c(Cl)cc(Nc3ccccc3C(=O)O)cc2Cl)c(Cl)c1`, the outcome in [1], in experiment [2], in [6], in experiment [7], in experiment [3] and in experiment [4] was Active. The outcome in [5], in [22], in experiment [23], in [24], in [25] and in [26] was Active. Besides, the outcome in experiment [27], in experiment [28] and in experiment [29] was Active. Also, the outcome in [8], in experiment [9], in [10], in experiment [11], in experiment [12] and in experiment [13] was inactive. Also, the outcome in experiment [14], in experiment [15], in [16], in [17], in [18] and in experiment [19] was inactive. Also, the result in [20] and in experiment [21] was inactive.
